Data published in ChEMBL document CHEMBL1128741, “Synthesis and biological evaluation of 5-fluoro-2'-deoxyuridine phosphoramidate analogs” (J Med Chem, 1995).

How the values were obtained:
[1] = system: B16; assay: In vitro cytotoxicity (LC99) was measured against B16 Melanoma cells; type: cell-based; conditions: mouse
In short: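 B16 melanoma cells in exponential growth, (2–3) × 10⁶ in 10 mL serum-free MEM, exposed to drug for 2 h, then washed and resuspended in MEM + 10% FBS. Plated at 50–50 000 cells/plate, grown 8 d at 37 °C. Colonies stained with crystal violet and counted. LC99 (2-log drop in colony formation) taken from log-linear part of log surviving fraction vs concentration.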

[2] = system: L1210; assay: In vitro growth inhibition of L1210 cells 8 hours after administration of compound; type: functional, cell-based; conditions: Mus musculus, L1210, 8 h
In short: (§1)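 Exponentially growing L1210 cells at (3–6) × 10⁴/mL in Fischer's medium with 10% horse serum, glutamine and antibiotic-antimycotic. Drug exposure lasted the stated time (2, 8, 24 or 48 h). Cells were then spun down and resuspended in drug-free medium. Coulter counts were taken 48 h after the start of treatment and expressed as percent of control. IC50 is given in μM.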

[3] = system: L1210; assay: In vitro growth inhibition of L1210 cells 24 hours after administration of compound; type: functional, cell-based; conditions: Mus musculus, L1210, 24 h; in short: as §1
[4] = system: L1210; assay: In vitro growth inhibition of L1210 cells 48 hours after administration of compound; type: functional, cell-based; conditions: Mus musculus, L1210, 48 h; in short: as §1
[5] = system: L1210; assay: In vitro growth inhibition of L1210 cells 2 hours after administration of compound; type: functional, cell-based; conditions: Mus musculus, L1210, 2 h; in short: as §1

SMILES	LC99 [1] [µM]	IC50 [2] [nM]	IC50 [3] [nM]	IC50 [4] [nM]	IC50 [5] [nM]
CC1CC(C)(C)NC(CCOP(=O)(OC[C@H]2O[C@@H](n3cc(F)c(=O)[nH]c3=O)C[C@@H]2O)N(CCBr)CCBr)O1 (stereo partly specified)	100	–	–	–	–
CC1CC(C)(C)NC(CCOP(=O)(OC[C@H]2O[C@@H](n3ccc(=O)[nH]c3=O)C[C@@H]2O)N(CCBr)CCBr)O1 (stereo partly specified)	155	–	–	–	–
CC1CC(C)(C)NC(CCOP(=O)(OC[C@H]2O[C@@H](n3cc(F)c(=O)[nH]c3=O)C[C@@H]2O)N(C)CCCl)O1 (stereo partly specified)	375	160	25	3.5	300
Cc1cn([C@H]2C[C@H](O)[C@@H](COP(=O)(OCCC3NC(C)(C)CC(C)O3)N(C)CCBr)O2)c(=O)[nH]c1=O (stereo partly specified)	165	10500	7000	590	13000
O=c1[nH]cc(F)c(=O)[nH]1 [FLUOROURACIL]	> 2000	630	220	120	2200
Cc1ccc(S(=O)(=O)OCCN(C)P(=O)(OCCC2NC(C)(C)CC(C)O2)OC[C@H]2O[C@@H](n3cc(F)c(=O)[nH]c3=O)C[C@@H]2O)cc1 (stereo partly specified)	141	60	19	2.5	160
Cc1cn([C@H]2C[C@H](O)[C@@H](COP(=O)(OCCC3NC(C)(C)CC(C)O3)N(CCBr)CCBr)O2)c(=O)[nH]c1=O (stereo partly specified)	120	–	–	–	–
CC1CC(C)(C)NC(CCOP(=O)(OC[C@H]2O[C@@H](n3cc(F)c(=O)[nH]c3=O)C[C@@H]2O)N(C)CCI)O1 (stereo partly specified)	95	75	6	2	190
CC1CC(C)(C)NC(CCOP(=O)(OC[C@H]2O[C@@H](n3cc(F)c(=O)[nH]c3=O)C[C@@H]2O)N2CCOCC2)O1 (stereo partly specified)	–	5000	900	150	15000
CC1CC(C)(C)NC(CCOP(=O)(OC[C@H]2O[C@@H](n3cc(F)c(=O)[nH]c3=O)C[C@@H]2O)N(C)CCBr)O1 (stereo partly specified)	101	50	18	2.5	120
CC1CC(C)(C)NC(CCOP(=O)(OC[C@H]2O[C@@H](n3ccc(=O)[nH]c3=O)C[C@@H]2O)N(C)CCCl)O1 (stereo partly specified)	–	16500	6000	550	40000
CC1CC(C)(C)NC(CCOP(=O)(OC[C@H]2O[C@@H](n3cc(F)c(=O)[nH]c3=O)C[C@@H]2O)N2CCCCC2)O1 (stereo partly specified)	650	260	24	8	750
CC1CC(C)(C)NC(CCOP(=O)(OC[C@H]2O[C@@H](n3ccc(=O)[nH]c3=O)C[C@@H]2O)N(C)CCBr)O1 (stereo partly specified)	319	8200	1300	430	20000
